Laboratory results published in ChEMBL document CHEMBL1134957, “Synthesis and SAR of 4-carboxy-2-azetidinone mechanism-based tryptase inhibitors” (Bioorg Med Chem Lett, 2002).

Legend:
[1] = Aqueous Stability (half-life period) at pH 7 and 37 degrees; assay type: ADME; settings: aqueous solution
In short: (§1)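 Compound half-life, reported in hours, was measured by incubation in aqueous buffer at 37 °C, run separately at pH 7 and pH 9.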

[2] = Aqueous Stability (half-life period) at pH 9 and 37 degrees; assay type: ADME; settings: aqueous solution; in short: as §1
Tryptase = Tryptase (Homo sapiens, UniProt Q9BZJ3+Q15661+Q9NRR2); experiment: In vitro inhibition of human tryptase.
Homo sapiens [3] = species: Homo sapiens; experiment: Ratio of inhibitiroy activities against human tryptase and human plasminogen activator urokinase microPa
Homo sapiens [4] = species: Homo sapiens; experiment: Selectivity for human tryptase compared to human plasmin.
Homo sapiens [5] = species: Homo sapiens; experiment: Selectivity for human tryptase compared to human thrombin.
Homo sapiens [6] = species: Homo sapiens; experiment: Selectivity for human tryptase compared to human tissue plasminogen activator tissue.
Homo sapiens [7] = species: Homo sapiens; experiment: Selectivity for human tryptase compared to human trypsin.
Homo sapiens [8] = species: Homo sapiens; experiment: Selectivity for human tryptase compared to human urokinase plasminogen activator.
Cavia porcellus [9] = species: Cavia porcellus; experiment: Effect (decrease in dynamic lung compliance) on pulmonary mechanics of ovalbumin-sensitized guinea pigs following allergen induced bronchoconstriction; assay type: functional
In short: (§2)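 Guinea pigs were sensitized by ip ovalbumin with aluminum hydroxide on days 0 and 14, plus cyclophosphamide (30 mg/kg) on day 12, and used between days 35 and 65. Under Na-pentobarbital anesthesia they were mechanically ventilated, with intratracheal flow and pressure recorded in real time. Ten min before iv ovalbumin challenge, compound was given as an intratracheal aerosol spray. Rlung and Cdyn were recorded as % change (n=9).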

Cavia porcellus [10] = experiment: Effect (decrease in dynamic lung compliance) on pulmonary mechanics of ovalbumin-sensitized guinea pigs following allergen induced bronchoconstriction upon intratracheal dosage of 75 ug/kg 10 min prior to ovalbumin challenge; assay type: functional; in short: as §2
Cavia porcellus [11] = species: Cavia porcellus; experiment: Dose required for the inhibition of the cellular inflammatory response in ovalbumin-sensitized guinea pigs was evaluated by the reduction in cell count by 70-80%; assay type: functional
In short: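 Ovalbumin-sensitized guinea pigs were given saline or compound as an intratracheal spray at two dose levels (75 or 225 per kg), and the tracheal incision was closed. Ovalbumin was injected into the jugular vein about 6 min after dosing, and the animals recovered from anesthesia. Bronchoalveolar lavage cell counts and protein were measured 24 h later. Controls were sham-operated animals without ovalbumin challenge.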

Cavia porcellus [12] = species: Cavia porcellus; experiment: Effect (increase in lung resistance (Rlung)) on pulmonary mechanics of ovalbumin-sensitized guinea pigs following allergen induced bronchoconstriction; assay type: functional; in short: as §2
Cavia porcellus [13] = experiment: Effect (increase in lung resistance (Rlung)) on pulmonary mechanics of ovalbumin-sensitized guinea pigs following allergen induced bronchoconstriction upon intratracheal dosage of 75 ug/kg 10 min prior to ovalbumin challenge; assay type: functional; in short: as §2

SMILES | half-life [1] [min] | half-life [2] [min] | IC50 (Tryptase) [nM] | Selectivity ratio (Homo sapiens [3]) | Selectivity ratio (Homo sapiens [4]) | Selectivity ratio (Homo sapiens [5]) | Selectivity ratio (Homo sapiens [6]) | Selectivity ratio (Homo sapiens [7]) | Selectivity ratio (Homo sapiens [8]) | Cdyn (Cavia porcellus [9]) [% delta] | Cdyn (Cavia porcellus [10]) [% delta] | Dose (Cavia porcellus [11]) [µg/kg] | Rlung (Cavia porcellus [12]) [% delta] | Rlung (Cavia porcellus [13]) [% delta]
COC(=O)N1CCN(C(=O)N2C(=O)[C@H](CCCN=C(N)N)[C@H]2C(=O)O)CC1 | > 2880 | 336 | 9 | 70 | 210 | 683 | > 1200 | 2 |  |  |  |  |  | 
N=C(N)NCCC[C@H]1C(=O)N(C(=O)NC2CCCCC2)[C@@H]1C(=O)O | > 2880 | 546 |  |  |  |  |  |  |  |  |  |  |  | 
N=C(N)NCCC[C@H]1C(=O)N(C(=O)N2CCN(S(=O)(=O)c3ccccc3)CC2)[C@@H]1C(=O)O | > 2880 | 102 | 13 |  | 147 | 556 | > 2500 | 14 | 43 |  |  |  |  | 
CCN(CC)C(=O)N1CCN(C(=O)N2C(=O)[C@H](CCCN=C(N)N)[C@H]2C(=O)O)CC1 | > 2880 | 384 | 5 |  | 227 | > 6600 | > 6600 | 3 | 520 |  |  |  |  | 
N=C(N)NCCC[C@H]1C(=O)N(C(=O)Nc2ccccc2)[C@@H]1C(=O)O (stereo in doubt) [listing 1 of 2 here] |  |  |  |  | > 6 |  | > 6 | 0.3 |  |  |  |  |  | 
N=C(N)NCCC[C@H]1C(=O)N(C(=O)N2CCN(C(=O)c3ccccc3)CC2)[C@@H]1C(=O)O | > 2880 | 234 | 5.2 |  | 332 | 286 | > 2000 | 1 | 142 |  |  |  |  | 
N=C(N)NCCC[C@H]1C(=O)N(C(=O)N2CCN(C(=O)OCCc3ccccc3)CC2)[C@@H]1C(=O)O | > 2880 | 420 | 0.7 |  | 302 | 3320 | 14200 | 8 | 926 |  |  |  |  | 
CC(C)(C)NC(=O)N1CCN(C(=O)N2C(=O)[C@H](CCCN=C(N)N)[C@H]2C(=O)O)CC1 | > 2880 | 480 | 4 |  | 430 | 2620 | > 8250 | 18 | 135 | -69 | -43 | 225 | 421 | 89
N=C(N)NCCC[C@H]1C(=O)N(C(=O)Nc2ccccc2)[C@@H]1C(=O)O (stereo in doubt) [listing 2 of 2 here] |  |  | 5380 |  |  |  |  |  |  |  |  |  |  | 
N=C(N)NCCC[C@H]1C(=O)N(C(=O)c2cccs2)[C@@H]1C(=O)O | 522 | < 6 | 1 |  | 12 | 190 | 109 | 3 | 5 |  |  |  |  | 
CC(C)(C)OC(=O)N1CCN(C(=O)N2C(=O)[C@H](CCCN=C(N)N)[C@H]2C(N)=O)CC1 (single isomer, unassigned) | 2520 | 18 | 0.4 |  | 227 | 105 | 8300 | 6 | 82 |  |  |  |  | 
N=C(N)NCCC[C@H]1C(=O)N(C(=O)Nc2ccccc2)[C@@H]1C(=O)O (stereo in doubt; 8a) [listing 1 of 2 here] | > 2880 | 132 | 6 |  |  |  |  |  |  |  |  |  |  | 
CC(C)(C)C(=O)N1CCN(C(=O)N2C(=O)[C@H](CCCN=C(N)N)[C@H]2C(=O)O)CC1 | > 2880 | 150 | 7 |  | 232 | > 1500 | > 1500 | 3 | 154 |  |  |  |  | 
N=C(N)NCCC[C@H]1C(=O)N(C(=O)c2ccccc2)[C@@H]1C(=O)O |  |  | 9 |  | 17 | 142 | 128 | 1 | 3 |  |  |  |  | 
N=C(N)NCCC[C@H]1C(=O)N(S(=O)(=O)c2ccc(-c3ccccc3)cc2)[C@@H]1C(=O)O | 636 | < 6 | 1 |  | 47 | 7 | 4370 | 1 | 44 |  |  |  |  | 
CNC(=O)[C@@H]1[C@@H](CCCN=C(N)N)C(=O)N1C(=O)N1CCN(C(=O)OC(C)(C)C)CC1 | 1910 | 18 | 0.7 |  | 172 | 177 | 6800 | 3 | 75 |  |  |  |  | 
CC(C)(C)OC(=O)N1CCN(C(=O)N2C(=O)[C@H](CCCN=C(N)N)[C@H]2C(=O)O)CC1 | > 2880 | 372 | 4 |  | 295 | > 8250 | > 8250 | 8 | 218 |  |  |  |  | 
N=C(N)NCCC[C@H]1C(=O)N(C(=O)NCc2ccccc2)[C@@H]1C(=O)O | > 2880 | 408 | 71 |  | 45 | 465 | 465 | 2 | 16 |  |  |  |  | 
CC(C)(C)OC(=O)N1CCN(C(=O)N2C(=O)[C@H](CCCN=C(N)N)[C@H]2C(=O)N2CCCCC2)CC1 | > 2880 | 48 | 3 |  | 205 | 155 | 4430 | 1 | 246 |  |  |  |  | 
N=C(N)NCCC[C@H]1C(=O)N(C(=O)c2ccc(-c3ccccc3)cc2)[C@@H]1C(=O)O | 666 | < 6 | 1 |  | 8 | 65 | 1610 | 2 | 3270 |  |  |  |  | 
N=C(N)NCCC[C@H]1C(=O)N(C(=O)Nc2ccccc2)[C@@H]1C(=O)O (stereo in doubt; 8a) [listing 2 of 2 here] |  |  |  |  | 52 | 1550 | 117 | 1 | 3 |  |  |  |  | 
N=C(N)NCCC[C@H]1C(=O)N(C(=O)Nc2ccccc2)[C@@H]1C(=O)O (relative stereo) |  |  | 992 |  |  |  |  |  |  |  |  |  |  | 
CC(C)(C)CC(=O)N1CCN(C(=O)N2C(=O)[C@H](CCCN=C(N)N)[C@H]2C(=O)O)CC1 | > 2880 | 390 | 11 |  | 314 | > 1000 | > 1000 | 1.5 | 8 |  |  |  |  | 
